For data set [1], the system named is 15‐LOX‐1 in RAW 264.7 cells. Kind of data set: cell-based competition assay. The arrangement: species or system murine. The note with it: for competition with BAM10 labelling, 10-fold competitor: 5 μM BAM10, competitor 10-fold (50 μM); for competition with BAM10 labelling, equimolar competitor: 5 μM BAM10, equimolar concentration of competitor.
The next data set concerns C. elegans. Kind of data set: growth and imaging of BAM10-treated C. elegans. It counts as in vivo, Caenorhabditis elegans. The following applies: 5 μM BAM10, competitor 50 μM, co-treated plates.
Data set [2] has as its target T1, purified 15‐LOX‐1 (Homo sapiens, UniProt P16050).
T1 sequence (P16050 1-662): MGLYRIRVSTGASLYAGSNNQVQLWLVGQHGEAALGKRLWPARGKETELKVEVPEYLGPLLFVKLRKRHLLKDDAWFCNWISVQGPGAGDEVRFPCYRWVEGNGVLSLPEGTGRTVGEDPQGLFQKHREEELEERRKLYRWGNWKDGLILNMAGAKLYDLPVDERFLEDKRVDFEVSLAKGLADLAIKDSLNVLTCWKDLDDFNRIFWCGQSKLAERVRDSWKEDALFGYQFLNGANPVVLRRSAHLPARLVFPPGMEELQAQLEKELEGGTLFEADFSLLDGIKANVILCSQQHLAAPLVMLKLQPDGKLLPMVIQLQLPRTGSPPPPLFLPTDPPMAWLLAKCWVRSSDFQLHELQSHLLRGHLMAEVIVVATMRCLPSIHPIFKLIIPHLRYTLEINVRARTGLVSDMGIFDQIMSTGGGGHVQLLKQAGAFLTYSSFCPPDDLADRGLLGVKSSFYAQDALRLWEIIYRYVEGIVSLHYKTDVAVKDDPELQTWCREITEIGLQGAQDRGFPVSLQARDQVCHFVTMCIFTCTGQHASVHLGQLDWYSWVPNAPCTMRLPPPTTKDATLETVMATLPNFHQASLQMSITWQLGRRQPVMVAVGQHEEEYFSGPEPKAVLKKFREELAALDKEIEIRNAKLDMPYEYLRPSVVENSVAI
Briefly: fluorescence labeling of recombinant purified 15-LOX-1. The format is binding. The note with it: applied prior to the probe BAM10. The essentials: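 Recombinant purified human 15‑LOX‑1 was incubated briefly with the fluorescent probe, then acetone‑precipitated, leaving excess probe in the supernatant; fluorescence of the labelled protein was read. For the dot‑blot, enzyme with or without pre‑incubation with a reference inhibitor was probe‑treated; controls lacked enzyme. Duplicates (n=2).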

The next data set has as its system RAW 264.7 cells. Briefly: imaging-based cell permeability and retention assay. The following applies: live RAW 264.7 cells, timeframe of the experiment. On the set-up: species or system murine. The essentials: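 Live RAW 264.7 cells were treated in situ on the confocal microscope with the fluorescein‑tagged probe at room temperature. Images were recorded immediately and continuously to follow cellular uptake over time.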

The subject of another data set is soybean LOX. Kind of data set: soybean LOX inhibition. The format is biochemical. The note with it: selectivity.
Data set [3] deals with T1, purified 15‐LOX‐1. Kind of data set: MS-based proteomics of covalent modification. It counts as binding. The following applies: adduct after preincubation with purified 15-LOX-1.
The next data set deals with T2, h-15-LOX-1 (Homo sapiens, UniProt P16050).
T2 sequence (P16050 1-662): T1 sequence (P16050 1-662)
Briefly: Michaelis-Menten / Lineweaver-Burk kinetics. It counts as biochemical.

SMILES strings stand for the structures.

As to `CCCCNC(=O)c1cc(-c2ccccc2)sc1N` [ThioLox, reference compound], in data set [1], the “competition with BAM10 labelling, 10-fold competitor” value was “decreased almost to background levels” and the “competition with BAM10 labelling, equimolar competitor” value is recorded as “not significant”. In the data set on C. elegans, the “competition with BAM10 fluorescence in the pharynx” value was “reduced BAM10 fluorescence intensity”. For the same compound, the “effect on BAM10 labeling of the enzyme (dot-blot)” value on purified 15‐LOX‐1 [2] was “reduced labeling of the enzyme”.
For the compound `O=C1OC2(c3ccc(O)cc3Oc3cc(O)ccc32)c2ccccc21` [fluorescein], the cell permeability result in the data set on RAW 264.7 cells was “impermeable”.
Take `CC#CCC#CCCCC=NNc1ccccc1` [BAM3]: the “difference in inhibitory potency in favor of human 15-LOX-1 over soybean LOX” value in the data set with soybean LOX was determined as 4 fold. Further, the “mass increase of tryptic peptide [YTLEINVRAR] (amino acids 395–404)” value on purified 15‐LOX‐1 [3] turned out to be 230 Da. In data set [1], the “competition with BAM10 labelling, 10-fold competitor” value was “reduction of BAM10 fluorescence intensity” and the “competition with BAM10 labelling, equimolar competitor” value is on record as “not significant”. The “competition with BAM10 fluorescence in the pharynx” value with C. elegans is recorded as “reduced BAM10 fluorescence intensity”.
Turning to `CC#CCC#CCCCC=O` [BAM1], the “type of inhibition (Lineweaver–Burk plots)” value at h-15-LOX-1 is reported as “noncompetitive inhibition”.
